Usually solubility (thermodynamic) stands for the concentration in solution at equilibrium with solid. The term IC50 denotes the concentration at which inhibition is half-maximal. One may read the inhibition in vivo as the percentage by which the read-out fell short of the control.

In brackets after ≈: the same amount, converted by molar mass. Activity calls are given as the source filed them. No cut-off for these calls is given here.

Data set [1] can be described thus: Thermodynamic solubility at pH 1.0. The format is physicochemical. To be noted: buffer.
Data set [2] is described as follows: Inhibition of Hedgehog signaling in mouse S12 cells assessed as reduction in receptor-mediated Gli1 mRNA expression by reporter gene assay. The class given is cell-based. In general terms: Reporter assays use an easily measured gene product as a stand-in for the process of interest.
Data set [3] in a line: Inhibition of Hedgehog signaling in human HEPM cells assessed as reduction in receptor-mediated Gli1 mRNA expression by reporter gene assay. The class given is cell-based.
Data set [4] is described as follows: Thermodynamic solubility at pH 6.5. The class given is physicochemical. To be noted: buffer.
For a further data set, the target named is Cytochrome P450 2C9 (Homo sapiens, UniProt P11712). Description: Inhibition of CYP2C9. The format is ADME.
The next data set addresses Cytochrome P450 3A4 (Homo sapiens, UniProt P08684). Briefly: Inhibition of CYP3A4. The class given is ADME.
Data set [5] is described as follows: Clearance in rat at 5 mg/kg, po or 1 mg/kg, iv. The format is ADME, organism-based. To be noted: in vivo. A digest of the protocol: (§1)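 Male rats received the TFA salt as a solution. The IV dose was 1 mg/kg in 80% PEG or in 5% DMSO/5% cremophor. The oral dose was 5 mg/kg in 60–80% PEG.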
Data set [6] in a line: Volume of distribution at steady state in rat at 5 mg/kg, po or 1 mg/kg, iv. The class given is ADME, organism-based. To be noted: in vivo, read-out: Vdss. A digest of the protocol:
as §1

Data set [7] in a line: Plasma concentration in Calu-6 cells xenografted nude mouse PK/PD model at 75 mg/kg, po bid for 5 days measured 4 hrs post last dose relative to untreated control. The format is ADME, organism-based. More on the design: dose 75 mg/kg, route oral. A digest of the protocol:
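Calu-6 tumor-bearing mice were dosed orally 75 mg/kg BID for five doses. Plasma was sampled 4 h after the last dose, at the same time as tumor harvest. Compound was given as free base or HCl salt, suspended in a methylcellulose/Tween or Labrafil-based vehicle.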

The test system of data set [8] is Mus musculus. Description: Inhibition of Hedgehog signaling in Calu-6 cells xenografted nude mouse PK/PD model assessed as reduction in Gli1 mRNA expression at 75 mg/kg, po bid for 5 doses measured 4 hrs post last dose relative to untreated control. Particulars: Calu-6, po.
In data set [9] the test system is Mus musculus. Briefly: Volume of distribution in Calu-6 cells xenografted nude mouse PK/PD model at 75 mg/kg, po bid for 5 days measured 4 hrs post last dose relative to untreated control. The format is ADME, organism-based. More on the design: dose 75 mg/kg, route oral. To be noted: in vivo.
The test system of data set [10] is Mus musculus. Description: Inhibition of Hedgehog signaling in Calu-6 cells xenografted nude mouse PK/PD model assessed as reduction in Gli1 mRNA expression at 75 mg/kg, po bid for 5 days measured 4 hrs post last dose relative to untreated control. The format is functional. Particulars: Calu-6, po, in the assay text read “for 5 doses” for “for 5 days”. A digest of the protocol:
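Nude mice bearing established Calu-6 tumors got 75 mg/kg by oral gavage BID for five doses. Tumors were harvested 4 h after the last dose. Stromal (murine) Gli1 mRNA was measured and expressed relative to vehicle-treated tumors. Compound was given as free base or HCl salt, suspended in a methylcellulose/Tween or Labrafil-based formulation.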

Data set [11] relates to Mus musculus. Description: Antitumor activity in mouse medulloblastoma allograft model harboring tumors with activating mutations in Hh pathway (Ptch+/-) assessed as complete regression of tumor volume at 5 mg/kg, po bid. On the set-up: dose 5 mg/kg. The class given is functional, organism-based. A digest of the protocol: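 Spontaneous medulloblastomas from Ptch+/- mice passaged subcutaneously in nude mice. Once tumors were established, mice were dosed twice daily for 20 days at 5 mg/kg BID. Tumor volume was followed over time.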

Data set [12] can be described thus: Plasma concentration in Calu-6 cells xenografted nude mouse PK/PD model at 25 mg/kg, po bid for 5 days measured 6 hrs post last dose relative to untreated control. The class given is ADME, organism-based. More on the design: dose 25 mg/kg, route oral.
Data set [13] deals with Mus musculus. Description: Inhibition of Hedgehog signaling in Calu-6 cells xenografted nude mouse PK/PD model assessed as reduction in Gli1 mRNA expression at 25 mg/kg, po bid for 5 days measured 4 hrs post last dose relative to untreated control. The format is functional.

Cytochrome P450 2C9, sequence (P11712 whole entry): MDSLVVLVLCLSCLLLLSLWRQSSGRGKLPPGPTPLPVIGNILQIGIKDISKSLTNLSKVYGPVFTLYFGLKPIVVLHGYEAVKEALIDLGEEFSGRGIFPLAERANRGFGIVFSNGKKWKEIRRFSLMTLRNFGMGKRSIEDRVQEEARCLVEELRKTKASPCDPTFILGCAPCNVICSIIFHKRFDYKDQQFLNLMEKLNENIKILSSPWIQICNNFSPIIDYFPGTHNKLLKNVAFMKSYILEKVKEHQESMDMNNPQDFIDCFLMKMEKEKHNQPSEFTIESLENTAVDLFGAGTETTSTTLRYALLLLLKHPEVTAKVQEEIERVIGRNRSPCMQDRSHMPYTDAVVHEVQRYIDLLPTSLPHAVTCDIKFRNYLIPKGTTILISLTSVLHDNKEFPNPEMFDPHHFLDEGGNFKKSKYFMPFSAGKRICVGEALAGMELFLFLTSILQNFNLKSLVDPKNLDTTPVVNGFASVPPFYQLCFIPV
Cytochrome P450 3A4, sequence (P08684 whole entry): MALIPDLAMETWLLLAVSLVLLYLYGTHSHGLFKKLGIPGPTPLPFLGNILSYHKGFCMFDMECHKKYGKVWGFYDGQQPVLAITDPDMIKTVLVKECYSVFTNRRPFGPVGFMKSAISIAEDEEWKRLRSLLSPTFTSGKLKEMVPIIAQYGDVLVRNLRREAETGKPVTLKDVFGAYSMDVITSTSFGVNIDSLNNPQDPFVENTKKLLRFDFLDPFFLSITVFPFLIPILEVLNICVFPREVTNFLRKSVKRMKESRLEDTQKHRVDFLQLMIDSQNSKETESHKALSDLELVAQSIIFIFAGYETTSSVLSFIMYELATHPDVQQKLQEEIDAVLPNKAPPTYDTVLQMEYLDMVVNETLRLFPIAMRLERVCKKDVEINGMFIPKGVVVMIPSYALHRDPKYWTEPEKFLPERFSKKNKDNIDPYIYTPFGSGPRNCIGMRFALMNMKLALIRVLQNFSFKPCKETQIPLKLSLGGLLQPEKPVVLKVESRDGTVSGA

Turning to `O=C(Nc1ccc(Cl)c(-c2ccccn2)c1)c1ccc(-n2cncn2)nc1`, the values for the thermodynamic solubility in data set [1] and in [4] were 4000 µg/mL (≈ 10600 µM) and 8 µg/mL (≈ 21.2 µM), respectively. In addition, the half-maximal inhibitory concentration (IC50) in [2] came to 47 nM; in data set [3], 8 nM; at Cytochrome P450 2C9, 200 nM; against Cytochrome P450 3A4 it was 200 nM. Besides, in data set [5], the clearance amounted to 4 mL/min/kg. Besides, the Vd in [6] turned out to be 1.4 L/kg.
`CCN1CCN(c2ccc(C(=O)Nc3ccc(Cl)c(-c4ccccn4)c3)c(C)n2)CC1`: the 50% inhibitory concentration (IC50) is 160 nM in [2], 5 nM in data set [3], greater than 20000 nM at Cytochrome P450 2C9 and greater than 20000 nM on Cytochrome P450 3A4.
In [7], `CS(=O)(=O)Nc1ccc(C(=O)Nc2ccc(Cl)c(-c3ccccn3)c2)c(Cl)c1` showed a concentration at 4 h of 2.2 µM. Besides, the values for the solubility (thermodynamic) in [1] and in data set [4] were 910 µg/mL (≈ 2090 µM) and 1 µg/mL (≈ 2.29 µM), respectively. Further, the IC50 in [2] is 17 nM; in [3] it was 2 nM; at Cytochrome P450 2C9 it was 8000 nM; on Cytochrome P450 3A4 it was greater than 20000 nM. In [5], this molecule yielded a clearance of 2.4 mL/min/kg. In addition, in the data set on Mus musculus [8], the inhibition in vivo at 75 mg/kg came out at 25%.
In the case of `Cc1nc(NCCO)ccc1C(=O)Nc1ccc(Cl)c(-c2ccccn2)c1`, the IC50 is 62 nM in [2], 23 nM in [3], greater than 20000 nM against Cytochrome P450 2C9 and greater than 20000 nM against Cytochrome P450 3A4.
`Cc1ncn(-c2ccc(C(=O)Nc3ccc(Cl)c(-c4ccccn4)c3)c(C)n2)n1` yielded a concentration at 4 h in [7] of 150 µM. Moreover, the values for the Vd (in the data set with Mus musculus [9]; in [6]) were 0.15 L/kg and 0.24 L/kg, respectively. Also, the figures for the solubility (thermodynamic) in data set [1] and in data set [4] were 900 µg/mL (≈ 2220 µM) and 6 µg/mL (≈ 14.8 µM), respectively. Besides, the IC50 in data set [2] is 67 nM; in [3], 8 nM; on Cytochrome P450 2C9 it was greater than 20000 nM; at Cytochrome P450 3A4 it was greater than 20000 nM. For the same molecule, the clearance in data set [5] turned out to be 0.7 mL/min/kg. The inhibition in vivo at 75 mg/kg in the data set on Mus musculus [8] came out at 50%.
`CS(=O)(=O)Cc1ccc(C(=O)Nc2ccc(Cl)c(-c3ccccn3)c2)c(Cl)c1` returned a concentration at 4 h in data set [7] of 0.3 µM. In the data set on Mus musculus [10], the inhibition in vivo at 75 mg/kg came to 0%. For the same molecule, the solubility (thermodynamic) stood at 110 µg/mL (≈ 253 µM) in data set [1] and 3 µg/mL (≈ 6.89 µM) in [4]. The half-maximal inhibitory concentration (IC50) in data set [2] was 3 nM; in data set [3], 1 nM; against Cytochrome P450 2C9, 16000 nM; against Cytochrome P450 3A4, greater than 20000 nM. The molecule also registered a clearance in [5] of 5.5 mL/min/kg.
As for `O=C(NCc1ccccn1)c1ccc(C(=O)Nc2ccc(Cl)c(-c3ccccn3)c2)c(Cl)c1`, the inhibition entry with Mus musculus [11] was “Active”. The thermodynamic solubility worked out at 4300 µg/mL (≈ 9010 µM) in data set [1] and 3 µg/mL (≈ 6.28 µM) in data set [4]. Also, the IC50 was 4 nM in data set [2], 0.4 nM in [3], 4500 nM against Cytochrome P450 2C9 and greater than 20000 nM against Cytochrome P450 3A4. This molecule also yielded a clearance in data set [5] of 6.7 mL/min/kg. Further, the concentration at 6 h in data set [12] turned out to be 1.7 µM. The inhibition in vivo at 25 mg/kg in the data set on Mus musculus [13] was 90%.
For `CC(=O)N1CCN(c2ccc(C(=O)Nc3ccc(Cl)c(-c4ccccn4)c3)c(C)n2)CC1`, the concentration at 4 h in [7] came out at 22 µM. In the data set with Mus musculus [10], the inhibition in vivo at 75 mg/kg worked out at 80%. The figures for the thermodynamic solubility in data set [1] and in data set [4] were 3200 µg/mL (≈ 7110 µM) and 6 µg/mL (≈ 13.3 µM), respectively. The 50% inhibitory concentration (IC50) in data set [2] was 22 nM; in data set [3], 5 nM; against Cytochrome P450 2C9 it was 16000 nM; at Cytochrome P450 3A4, greater than 20000 nM. For the same molecule, the clearance in [5] came to 2 mL/min/kg. Also, the Vd in data set [6] was found to be 0.38 L/kg.
For `O=C(NCc1ccccc1)c1ccc(C(=O)Nc2ccc(Cl)c(-c3ccccn3)c2)c(Cl)c1`, the IC50 in data set [2] was 7 nM; in data set [3], 1 nM; against Cytochrome P450 2C9, 1200 nM; against Cytochrome P450 3A4, greater than 20000 nM.
Consider `Cc1nc(C(F)(F)F)ccc1C(=O)Nc1ccc(Cl)c(-c2ccccn2)c1`, for which, in [7], the concentration at 4 h amounted to 15 µM. In addition, the inhibition in vivo at 75 mg/kg in the data set with Mus musculus [10] was determined as 40%. Moreover, the solubility (thermodynamic) in [1] came out at 1000 µg/mL (≈ 2550 µM); in data set [4], 2 µg/mL (≈ 5.1 µM). Also, the IC50 is 42 nM in [2], 15 nM in [3], greater than 20000 nM against Cytochrome P450 2C9 and greater than 20000 nM against Cytochrome P450 3A4. In data set [5], this molecule displayed a clearance of 4.5 mL/min/kg. In addition, in data set [6], the Vd amounted to 0.95 L/kg.
On to `NS(=O)(=O)c1ccc(C(=O)Nc2ccc(Cl)c(-c3ccccn3)c2)c(Cl)c1`, for which the IC50 in data set [2] is 35 nM; in data set [3] it was 5 nM; on Cytochrome P450 2C9, greater than 20000 nM; at Cytochrome P450 3A4 it was greater than 20000 nM.
Consider `CS(=O)(=O)c1ccc(C(=O)Nc2ccc(Cl)c(-c3ccccn3)c2)c(Cl)c1` [VISMODEGIB], for which the inhibition in vivo at 75 mg/kg in the data set with Mus musculus [10] worked out at 90%. Also, the solubility (thermodynamic) in data set [1] came out at 3500 µg/mL (≈ 8310 µM); in data set [4], 10 µg/mL (≈ 23.7 µM). Further, the IC50 in data set [2] was 13 nM; in [3] it was 3 nM; against Cytochrome P450 2C9, greater than 20000 nM; at Cytochrome P450 3A4, greater than 20000 nM. The same molecule returned a clearance in data set [5] of 3.7 mL/min/kg.
As to `Cc1nc(NCC(C)C)ccc1C(=O)Nc1ccc(Cl)c(-c2ccccn2)c1`, the half-inhibitory concentration (IC50) in data set [2] is 53 nM; in data set [3], 14 nM; at Cytochrome P450 2C9 it was 500 nM; at Cytochrome P450 3A4, 19000 nM.
As for `O=C(Nc1ccc(Cl)c(-c2ccccn2)c1)c1ccc(C(=O)N2CCS(=O)(=O)CC2)cc1Cl`, the solubility (thermodynamic) is 4300 µg/mL (≈ 8530 µM) in data set [1] and 60 µg/mL (≈ 119 µM) in data set [4]. Further, the IC50 is 33 nM in data set [2], 5 nM in data set [3], 9000 nM against Cytochrome P450 2C9 and greater than 20000 nM at Cytochrome P450 3A4. The same molecule came in with a clearance in data set [5] of 35 mL/min/kg.

These data come from ChEMBL document CHEMBL1268916, “Second generation 2-pyridyl biphenyl amide inhibitors of the hedgehog pathway” (Bioorg Med Chem Lett, 2010).
